Data from ChEMBL document CHEMBL1148384, “Design and synthesis of peptidomimetic protein farnesyltransferase inhibitors as anti-Trypanosoma brucei agents” (J Med Chem, 2004).

Tests used:
[1] = tested on: Trypanosoma brucei rhodesiense; test: Effective dose required to inhibit the growth of Trypanosoma brucei rhodesiense; assay type: functional; conditions: read-out: ED50 (the source's name)
Summary of the method: (§1)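 Bloodstream-form trypomastigotes of strain STIB 900 were grown in HMI-18 with nonessential amino acids, glucose and 15% heat-inactivated FCS at 37 °C, 5% CO2. Compounds were given as serial dilutions, in triplicate, from 1 × 10^4 cells/well. Cultures ran 72 h before Alamar Blue read-out, and ED50 was fitted.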

[2] = tested on: Trypanosoma brucei brucei; test: Effective dose required to inhibit the growth of Trypanosoma brucei; assay type: functional; conditions: read-out: ED50 (the source's name)
Summary of the method: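 Bloodstream-form strain 427 was grown in HMI-9 with 10% FBS at 37 °C, 5% CO2. Cells were seeded at 1 × 10^4 trypomastigotes/well in triplicate, with serial dilutions from 20 mM DMSO stocks. Growth was read with Alamar Blue at 48 h, pentamidine served as positive control, and ED50 was fitted from the curves.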

[3] = molecular target: protein farnesyltransferase (Trypanosoma brucei); test: Inhibition of Trypanosoma brucei protein farnesyltransferase
[4] = tested on: protein farnesyltransferase (Trypanosoma brucei); test: Inhibition of against Trypanosoma brucei protein farnesyltransferase at 50 nM concentration
NIH3T3 [5] = test: Effective dose against murine 3T3 fibroblasts cells; assay type: functional; conditions: Mus musculus, read-out: ED50 (the source's name)
Summary of the method: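 Murine 3T3 fibroblasts were grown in RPMI 1640 with 10% FBS and held 72 h with compound at 37 °C, 5% CO2.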

[6] = molecular target: protein farnesyltransferase (Trypanosoma brucei); test: Inhibition of Trypanosoma brucei protein farnesyltransferase at 50 nM
[7] = tested on: Trypanosoma brucei rhodesiense; test: Dose required to inhibit growth of Trypanosoma brucei rhodesiense; 14->60 uM; assay type: functional; conditions: read-out: ED50 (the source's name); summary of the method: as §1
NIH3T3 [8] = test: Dose required to block Ras farnesylation in mouse 3T3 fibroblasts; assay type: functional; conditions: read-out: ED50 (the source's name)
[9] = molecular target: Protein farnesyltransferase (Homo sapiens, UniProt P49354+P49356); test: Inhibition of mammalian protein farnesyltransferase; assay type: protein-complex assay

EC50 [1]	EC50 [2]	IC50 [3]	inhibition [4]	IC50 [6]	EC50 [7]	IC50 [9]	Compound	EC50 (NIH3T3 [5])	EC50 (NIH3T3 [8])
> 60 µM	> 25 µM	0.0066 µM	83.2%	–	–	–	CSCC[C@H](NC(=O)c1ccc(NC(=O)Cc2cncn2C)cc1-c1ccccc1C)C(=O)O	> 25 µM	–
–	> 10 µM	–	85.6%	0.008 µM	> 60 µM	–	CSCC[C@H](NC(=O)c1ccc(NCc2cncn2Cc2ccc(-c3ccccc3)cc2)cc1-c1ccccc1)C(=O)O	–	–
0.2 µM	1 µM	0.0018 µM	96.1%	–	–	0.00086 µM	CSCC[C@H](NC(=O)c1ccc(CNCc2c[nH]cn2)cc1-c1ccccc1C)C(=O)O	> 25 µM	0.02 µM
